For one assay, the system named is MDA-MB-468. The assay is described as follows: Antiproliferative activity against human MDA-MB-468 cells assessed as reduction in cell viability incubated for 72 hrs by CellTitre-Glo assay. Conditions: MDA-MB-468, 72 h. Type of assay: functional, cell-based. An outline of the steps:
(§1)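 Cells seeded at 2,000 per well and left to adhere overnight. After 24 h, medium was switched to growth medium with 2% FBS. Test agent was added at 0.5 nmol/L to 10 μmol/L for 72 h. Viability was read by CellTiter-Glo luminescence. IC50 came from nonlinear regression sigmoidal dose-response fits.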

Another assay concerns LNCaP. The assay is described as follows: Antiproliferative activity against human LNCaP assessed as reduction in cell viability incubated for 72 hrs by CellTitre-Glo assay. Type of assay: functional, cell-based. An outline of the steps:
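Cells seeded at 2,000/well, adhered overnight, then given medium with 2% FBS containing test agents at 0.5 nmol/L to 10 μmol/L for 72 h. Viability read by CellTiter-Glo luminescence. IC50 derived by nonlinear regression with a sigmoidal dose-response fit.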

In assay [1] the test system is A-375. As to the kind of experiment: Antiproliferative activity against human A-375 cells harboring BRAF V600E mutation assessed as reduction in cell viability incubated for 72 hrs by CellTitre-Glo assay. Type of assay: functional, cell-based. Conditions: A-375, 72 h. The gist of the method:
as §1

The subject of another assay is MEL1102. The assay is described as follows: Induction of apoptosis in human MEL1102 cells assessed as increase in cleave-PARP protein expression at 5 to 15 nM after 72 hrs by sandwich ELISA analysis. Format: functional, cell-based. Conditions: dose 5-15 nM. An outline of the steps: (§2)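 Cells were plated at 250,000 per well in 6-well plates and left overnight. Fresh medium containing agent at 5 or 15 nM final was added for 72 h. Cleaved PARP (Asp214) was measured by sandwich ELISA on 50 μg total protein and expressed relative to DMSO-treated cells.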

Assay [2] is described as follows: Antiproliferative activity against human MEXF1341 cells harboring NRAS Q61 mutation assessed as reduction in cell viability incubated for 72 hrs by CellTitre-Glo assay. Conditions: MEXF1341, 72 h. Format: functional, cell-based. An outline of the steps: as §1
The test system of assay [3] is A-375. The assay is described as follows: Antiproliferative activity against human A-375 cells over expressing Dominant/negative TCF4 assessed as reduction in cell viability incubated for 72 hrs by CellTitre-Glo assay. Format: functional, cell-based.
Assay [4] addresses T1, Glycogen synthase kinase-3 (Homo sapiens) (UniProt P49840+P49841). The assay is described as follows: Inhibition of GSK3 in human vemurafenib-resistant A-375 cells assessed as increase Axin2 protein expression level at 20 nM up to 8 hrs by western blot analysis. Format: cell-based. An outline of the steps: (§3)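 Vemurafenib-resistant A375 cells were selected by 3 months' growth in vemurafenib, then treated for up to 8 h. Lysed in Triton X100/Tris pH 7.5/NaCl/EDTA/EGTA buffer with protease/phosphatase inhibitors, freeze-thawed and sonicated. Equal protein run on 4–20% SDS-PAGE and blotted to nitrocellulose. Antibodies at 1:1000 in 1% BSA overnight at 4°C, HRP anti-rabbit secondary, chemiluminescence.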

A short description of assay [5]: Antiproliferative activity against human MEL1102 cells harboring NRAS Q61K mutation assessed as reduction in cell viability incubated for 72 hrs by CellTitre-Glo assay. Conditions: MEL1102, 72 h. Format: functional, cell-based. An outline of the steps:
as §1

Assay [6] in a line: Antiproliferative activity against human MEXF1792 cells harboring NRAS G13D mutation assessed as reduction in cell viability incubated for 72 hrs by CellTitre-Glo assay. Format: functional, cell-based. The conditions noted are these: MEXF1792, 72 h. An outline of the steps:
as §1

In assay [7] the test system is A-375. The assay is described as follows: Antitumor activity against human A-375 cells xenografted in CD1 nu/nu mouse assessed decrease in tumor volume at 25 mg/kg, iv q3d. Type of assay: functional, organism-based. An outline of the steps:
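Female 6–8 week athymic nude mice received 5 million A375 cells s.c. in the flank with matrigel (1:1). At tumors of ~100 mm2, mice were randomized to agent 25 mg/kg i.v. Q3D or vehicle (20% Captisol/0.01N HCl). Caliper tumor volume ((a2 x b)/2) and body weight were recorded twice weekly. Repeated-measures ANOVA was fit by mixed model.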
(Xenograft models place foreign cells or tissue in a host animal.)

Assay [8] addresses T1, Glycogen synthase kinase-3 (Homo sapiens). The assay is described as follows: Inhibition of GSK3 in human M14 cells assessed as increase in free beta-catenin at 20 nM for 48 hrs by immunoprecipitation analysis. Format: cell-based. An outline of the steps:
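Free β-catenin measured as the fraction binding the E-cadherin C-terminus. Lysate (300 μg protein) incubated with 10 μg His-Flag-E-cadherin, then captured overnight at 4°C on anti-FLAG M2 affinity gel. Resin washed 3 times in lysis buffer and eluted in reducing loading buffer. Bound β-catenin detected by immunoblot.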

In a further assay the test system is SK-BR-3. As to the kind of experiment: Antiproliferative activity against human SK-BR-3 assessed as reduction in cell viability incubated for 72 hrs by CellTitre-Glo assay. Conditions: SK-BR-3, 72 h. Format: functional, cell-based. The gist of the method:
as §1

For a further assay, the system named is DU-145. The assay is described as follows: Antiproliferative activity against human DU-145 assessed as reduction in cell viability incubated for 72 hrs by CellTitre-Glo assay. Type of assay: functional, cell-based. The conditions noted are these: DU-145, 72 h. An outline of the steps:
as §1

The subject of another assay is SK-MEL-28. The assay is described as follows: Antiproliferative activity against human SK-MEL-28 cells harboring BRAF V600E mutation assessed as reduction in cell viability incubated for 72 hrs by CellTitre-Glo assay. The conditions noted are these: SK-MEL-28, 72 h. Format: functional, cell-based. An outline of the steps:
as §1

Another assay concerns M14. The assay is described as follows: Induction of apoptosis in human M14 cells assessed as increase in cleave-PARP protein expression at 5 to 15 nM after 72 hrs by sandwich ELISA analysis. Format: functional, cell-based. The conditions noted are these: dose 5-15 nM. The gist of the method:
as §2
For orientation: In an ELISA, binding on a coated surface is turned into a signal by an enzyme label.

For a further assay, the system named is A549. The assay is described as follows: Antiproliferative activity against human A549 assessed as reduction in cell viability incubated for 72 hrs by CellTitre-Glo assay. Format: functional, cell-based. The conditions noted are these: A549, 72 h. The gist of the method: as §1
Assay [9] addresses T1, Glycogen synthase kinase-3 (Homo sapiens). As to the kind of experiment: Inhibition of GSK3 in human A-375 cells harbouring TCF/LEF luciferase reporter gene assessed as increase in wnt signaling incubated for 5 hrs by Bright-Glo luciferase assay. Type of assay: cell-based. The gist of the method:
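A375 cells carried a lentiviral TCF/LEF-responsive luciferase reporter, selected with puromycin 1 μg/ml for 3 days. Cells were seeded at 10,000 per well and moved to 2% FBS medium. Agents were given at 0.5 nmol/L–1 μmol/L for 5 h, and luciferase was read with Bright-Glo substrate.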
On the technique in general: A reporter such as luciferase makes a cellular process visible.

The target is the same in assay [10]. The assay is described as follows: Inhibition of GSK3 in human vemurafenib-resistant A-375 cells assessed as increase beta-catenin stabilization at 20 nM up to 8 hrs by western blot analysis. Format: cell-based. The gist of the method:
as §3

Another assay relates to COLO 205. The assay is described as follows: Antiproliferative activity against human COLO 205 assessed as reduction in cell viability incubated for 72 hrs by CellTitre-Glo assay. Type of assay: functional, cell-based. The conditions noted are these: COLO 205, 72 h. The gist of the method:
as §1

The subject of another assay is COLO 320. As to the kind of experiment: Antiproliferative activity against human COLO 320 assessed as reduction in cell viability incubated for 72 hrs by CellTitre-Glo assay. Format: functional, cell-based. The conditions noted are these: COLO 320, 72 h. The gist of the method:
as §1

Assay [11] deals with A-375. As to the kind of experiment: Antiproliferative activity against human A-375 cells transfected with GSK3beta shRNA assessed as reduction in cell viability at 4.5 nM incubated for 72 hrs by CellTitre-Glo assay. Format: functional, cell-based.
Assay [12] concerns vemurafenib-resistant A-375. As to the kind of experiment: Effect on RAS signaling in human vemurafenib-resistant A-375 cells assessed as effect on phosphorylation of MEK at 20 nM measured up to 8 hrs by western blot analysis. Type of assay: cell-based. The gist of the method: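 Parental and vemurafenib-resistant A375 cells were treated for up to 8 h. Lysis was on ice in 1% Triton X100, 25 mM Tris pH 7.5, 150 mM NaCl, EDTA/EGTA and protease/phosphatase inhibitors. Proteins were run on 4–20% SDS-PAGE and blotted to nitrocellulose. pMEK antibody was used at 1:1000 overnight at 4°C, with HRP secondary and chemiluminescence detection.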

Molecules are shown by their SMILES. Calls of active or inactive are those of the source. No cut-off for these calls is given here. Bounds are passed on as bounds.

T1 sequence (P49840 whole entry, looked up): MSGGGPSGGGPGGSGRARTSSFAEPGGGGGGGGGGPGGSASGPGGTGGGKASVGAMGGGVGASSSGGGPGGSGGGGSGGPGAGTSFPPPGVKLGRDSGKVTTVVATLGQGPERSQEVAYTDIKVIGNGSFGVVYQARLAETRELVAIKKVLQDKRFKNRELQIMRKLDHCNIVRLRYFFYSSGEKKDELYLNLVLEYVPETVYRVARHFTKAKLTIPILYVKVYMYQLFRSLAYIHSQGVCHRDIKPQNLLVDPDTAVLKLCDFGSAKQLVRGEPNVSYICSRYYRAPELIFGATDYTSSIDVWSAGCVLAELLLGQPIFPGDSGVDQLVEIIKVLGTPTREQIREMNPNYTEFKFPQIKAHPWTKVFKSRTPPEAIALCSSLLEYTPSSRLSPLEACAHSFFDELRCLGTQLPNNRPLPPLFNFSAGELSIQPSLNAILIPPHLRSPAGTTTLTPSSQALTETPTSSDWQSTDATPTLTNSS
T1 sequence (P49841 whole entry, looked up): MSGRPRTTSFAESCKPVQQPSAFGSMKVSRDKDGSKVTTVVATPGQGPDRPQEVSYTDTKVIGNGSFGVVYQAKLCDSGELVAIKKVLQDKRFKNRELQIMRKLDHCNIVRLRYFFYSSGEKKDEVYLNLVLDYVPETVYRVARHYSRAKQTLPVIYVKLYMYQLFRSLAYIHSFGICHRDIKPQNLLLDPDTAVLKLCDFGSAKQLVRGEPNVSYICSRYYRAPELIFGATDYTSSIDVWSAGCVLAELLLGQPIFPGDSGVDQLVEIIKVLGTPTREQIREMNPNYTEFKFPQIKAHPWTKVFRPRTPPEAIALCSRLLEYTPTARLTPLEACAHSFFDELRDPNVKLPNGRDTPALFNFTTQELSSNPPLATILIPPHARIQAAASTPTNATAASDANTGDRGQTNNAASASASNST

`O=C1NC(=O)C(c2cnc3ccccn23)=C1c1cn2c3c(cc(F)cc13)CN(C(=O)N1CCCCC1)CC2` [LY-2090314]: the IC50 (usually the concentration that inhibits the measured activity by half) in the assay with MDA-MB-468 worked out at 450 nM; with LNCaP, 150 nM; in the assay with A-375 [1], 10 nM; in [2], 8 nM; in assay [5] it was 11 nM; in assay [6] it was 46 nM. Moreover, the IC50 is > 20000 nM with SK-BR-3; 5520 nM in the assay with DU-145; > 10000 nM in the assay on SK-MEL-28; 9960 nM in the assay with A549; 11300 nM with COLO 205; > 20000 nM in the assay on COLO 320. The outcome with MEL1102, in the assay with A-375 [7], in the assay on M14 and with A-375 [11] was Active. Also, the outcome (with A-375 [3]; in assay [12]) was inactive. Besides, the inhibition entry in assay [4], in assay [8], in [9] and in assay [10] was “Active” in each case.

These data come from ChEMBL document CHEMBL5653620, “Activating the Wnt/β-Catenin Pathway for the Treatment of Melanoma--Application of LY2090314, a Novel Selective Inhibitor of Glycogen Synthase Kinase-3” (PLoS One, 2015).
